Assay outcomes: PubChem BioAssay, several laboratories
In the library only some 2% were active in any assay of this set; here they are far more common.
PLC-beta3 inh = human PLC-beta3 inhibitors, primary screen, biochemical, fluorescence; 370,000 tested, 0.18% active; inhibition, % at 12.2 µM; 1-phosphatidylinositol 4,5-bisphosphate phosphodiesterase beta-3 (Homo sapiens), Q01970; Purified PLC-beta3, fluorogenic substrate; in the data active means inhibition above about 11%;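 further: 0% = median of compound wells on plate and 100% = full blocker control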
Target sequence (Q01970 whole entry, looked up): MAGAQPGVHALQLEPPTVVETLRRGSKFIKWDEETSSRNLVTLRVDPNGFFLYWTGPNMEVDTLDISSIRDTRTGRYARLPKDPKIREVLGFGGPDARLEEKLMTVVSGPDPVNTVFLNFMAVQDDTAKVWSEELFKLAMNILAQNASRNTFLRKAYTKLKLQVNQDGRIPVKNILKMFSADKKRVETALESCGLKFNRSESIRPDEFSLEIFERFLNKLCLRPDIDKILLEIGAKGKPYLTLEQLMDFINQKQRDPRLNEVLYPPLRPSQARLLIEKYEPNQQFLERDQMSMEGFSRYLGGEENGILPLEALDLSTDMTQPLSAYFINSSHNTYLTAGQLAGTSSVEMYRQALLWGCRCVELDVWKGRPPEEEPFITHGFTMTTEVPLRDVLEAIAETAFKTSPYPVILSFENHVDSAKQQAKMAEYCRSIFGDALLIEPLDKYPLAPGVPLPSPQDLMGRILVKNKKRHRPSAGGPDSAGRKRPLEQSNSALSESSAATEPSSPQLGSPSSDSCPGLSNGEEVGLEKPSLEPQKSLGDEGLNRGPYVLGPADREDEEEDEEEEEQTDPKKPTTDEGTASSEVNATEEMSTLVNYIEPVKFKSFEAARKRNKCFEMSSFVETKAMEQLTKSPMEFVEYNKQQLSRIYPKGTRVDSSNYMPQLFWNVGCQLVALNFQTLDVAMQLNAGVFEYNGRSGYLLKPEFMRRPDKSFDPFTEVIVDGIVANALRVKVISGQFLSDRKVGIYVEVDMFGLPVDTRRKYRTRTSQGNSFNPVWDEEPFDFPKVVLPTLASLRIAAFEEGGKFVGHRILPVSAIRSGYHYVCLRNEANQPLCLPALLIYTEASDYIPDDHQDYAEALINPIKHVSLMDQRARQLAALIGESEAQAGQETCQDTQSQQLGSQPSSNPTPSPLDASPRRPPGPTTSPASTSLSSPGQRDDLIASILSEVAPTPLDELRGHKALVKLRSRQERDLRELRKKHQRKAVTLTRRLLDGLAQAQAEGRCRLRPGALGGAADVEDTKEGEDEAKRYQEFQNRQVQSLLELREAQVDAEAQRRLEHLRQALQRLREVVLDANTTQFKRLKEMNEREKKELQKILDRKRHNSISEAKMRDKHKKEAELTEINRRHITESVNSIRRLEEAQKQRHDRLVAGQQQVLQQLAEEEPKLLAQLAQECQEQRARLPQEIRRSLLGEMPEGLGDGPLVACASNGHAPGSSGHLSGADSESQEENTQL
PLC-gamma1 inh = PLC-gamma1 enzyme inhibitors, primary screen, biochemical, fluorescence, purified enzyme | 1-phosphatidylinositol 4,5-bisphosphate phosphodiesterase gamma-1 (Homo sapiens), P19174 | fluorogenic substrate | inhibition, % at 12.2 µM | 370,000 tested, 0.84% active | AID 720700, 2013; in the data active means inhibition above about 9.5%
IMP-1 inh-1 = IMP-1 metallo-beta-lactamase inhibitors, primary screen, biochemical, epi-absorbance readout, Pseudomonas aeruginosa enzyme; 290,000 tested, 0.45% active; purified IMP-1, nitrocefin hydrolysis, epi-absorbance fluorescence; inhibition, % at 5.6 µM; metallo-beta-lactamase IMP-1 (Pseudomonas aeruginosa);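 active means inhibition above the mean plus 3 SD of all compounds in the same screening run, cut at about 4.5% in these data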;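 further: 0% = IMP-1 with DMSO and 100% = DMSO wells lacking enzyme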
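assay system = purified recombinant IMP-1 metallo-beta-lactamase enzyme | schedule = 15 min preincubation plus 25 min reaction at 25 °C | signal = Epi-absorbance fluorescence, 480 nm excitation, 530 nm emission | read-out basis = percent inhibition from optical density relative to buffer-blank wells | controls = IMP-1 with DMSO as 0%, enzyme-free DMSO as 100%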
VIM-2 inh = VIM-2 metallo-beta-lactamase inhibitors, primary screen, biochemical, epi-absorbance readout, Pseudomonas aeruginosa enzyme. AID 1527, 2009. 290,000 tested, 0.89% active. purified VIM-2, nitrocefin hydrolysis, epi-absorbance fluorescence. inhibition, % at 5.6 µM;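 active means inhibition above the mean of all tested compounds plus 3 SD, cutoff set per screening run, cut at about 7.5% in these data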;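 further: red hydrolysis product quenches plate fluorescence so inhibitors raise well fluorescence; 0% = enzyme with DMSO and 100% = DMSO without enzyme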
PvdQ acylase = P. aeruginosa PvdQ acylase inhibitors, primary screen, biochemical, fluorescence, plate reader and imaging, single point; PvdQ acylase [Pseudomonas aeruginosa LESB58]; purified PvdQ acylase; inhibition, % at 10 µM; 340,000 tested, 0.063% active; AID 488965, 2010; in the data active means inhibition above about 30%, passing the limit was not always enough;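 further: 0% = vehicle neutral wells and 100% = reference inhibitor wells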
IMP-1 inh-2 = IMP-1 metallo-beta-lactamase inhibitors, confirmation, selectivity assay for selective VIM-2 inhibitor project, biochemical, epi-absorbance readout, triplicate; 1,300 tested, under 10 active; AID 1856, 2009; inhibition, % at 5.6 µM; purified IMP-1, nitrocefin hydrolysis, epi-absorbance fluorescence; shares compounds with VIM-2 inh; call rule not given here;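 further: 0% = enzyme with vehicle and 100% = vehicle without enzyme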
VIM-2 FRET inh = VIM-2 inhibitors in FRET format, confirmation, artefact control for selective VIM-2 inhibitor project, biochemical, epi-absorbance artifact exclusion; shares compounds with VIM-2 inh; purified VIM-2, CCF2 FRET substrate hydrolysis; inhibition, % at 5.6 µM; 1,300 tested, 23% active;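 active means inhibition above the mean of all tested compounds plus 3 SD, cut at about 19% in these data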;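 further: 0% = VIM-2 plus DMSO and 100% = no enzyme wells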
TEM-1 inh = TEM-1 serine beta-lactamase inhibitors, counter-screen for VIM-2 inhibitor project, biochemical, epi-absorbance, HTS. Purified TEM-1, nitrocefin hydrolysis, epi-absorbance fluorescence. inhibition, % at 5.6 µM. 1,300 tested, 3% active. shares compounds with VIM-2 inh;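 active means inhibition above that campaign's mean inhibition plus 3 SD, cut at about 0.46% in these data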;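 further: 0% = TEM-1 with DMSO and 100% = TEM-1 with 100 µM potassium clavulanate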
VIM-2 confirm 2 = VIM-2 metallo-beta-lactamase inhibitors, confirmation, biochemical, epi-absorbance, hits shared with IMP-1 screen. shares compounds with VIM-2 inh. purified VIM-2, nitrocefin hydrolysis. inhibition, % at 5.6 µM. 1,300 tested, 96% active. AID 2187, 2009;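 active means inhibition of the VIM-2 beta-lactamase enzyme above about 11% from the earlier first-round screen, limit read from the data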;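 further: 0% = VIM-2 with DMSO and 100% = buffer wells without enzyme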
Starred values were filed as active, the others as inactive; i = inactive; u = inconclusive; x = not tested or not shown.

SMILES	PLC-beta3 inh	PLC-gamma1 inh	IMP-1 inh-1	VIM-2 inh	PvdQ acylase	IMP-1 inh-2	VIM-2 FRET inh	TEM-1 inh	VIM-2 confirm 2
CCCCN(CC)CCNC(=O)c1cc2c(=O)n(CC)c3ccccc3c2s1	-141	-96	-2	14*	3	-3	-4	-5	19*
CCOCCCNc1c2c(nc3cc(-c4ccc(F)cc4)nn13)CCC2	-8	-4	-1	-1	6	x	x	x	x
CCC[C@H]1[C@@H](OC(=O)NCc2cccc(Cl)c2)CC[C@@]23CCCN2C(=O)CCC[C@@H]13	0	1	x	x	x	x	x	x	x
Cn1c2ccccc2c2ccc3c(c21)C(=O)C=CC3=O	-52	-44	x	x	-1	x	x	x	x
O=C(c1ccc(Br)o1)N1CCN(c2ccc3nnc(-c4ccccc4)n3n2)CC1	-7	-7	-2	16*	-3	-3	-2	-2	24*
CC(C)C[C@H]1COc2cccc(N3CCSCC3)c2S(=O)(=O)N1C	4	0	x	x	x	x	x	x	x
Cc1ccc(NC(=O)C(=O)NCC2CCCN2S(=O)(=O)c2cccs2)cc1 (centres undefined)	-9	-3	x	x	-18	x	x	x	x
Cc1cc(C(F)(F)F)n(-c2nc(C(=O)O)cs2)n1	0	2	-5	-6	-1	x	x	x	x
CCOC(=O)c1cc(-c2ccccc2)nn1CC1CC(c2cccc([N+](=O)[O-])c2)=NO1 (centres undefined)	9	-3	x	x	2	x	x	x	x
Cc1c(OCC(=O)NC2CC(C)(C)NC(C)(C)C2)ccc2c1oc(=O)c1ccccc12	-384	-274	1	27*	-16	-1	1	-15	40*
Cc1ccc(NC(=O)C2CCCN(c3nnc(-n4cccc4)s3)C2)cc1C (centres undefined)	-4	3	x	x	x	x	x	x	x
Cc1c(Br)c(O)c(Br)c(O)c1/C=N/n1c(-c2ccccc2)n[nH]c1=S	x	x	-2	19*	u	-3	26*	-7	27*
CC(C)c1cc(C(C)C)c(S(=O)(=O)N2CCC(C(=O)NCc3cccs3)CC2)c(C(C)C)c1	3	2	x	x	x	x	x	x	x
COc1ccc(Cc2nnc(NC(=O)C3CCCO3)s2)cc1OC (centres undefined)	4	3	-2	56*	-9	-2	-1	-2	6
Cc1cc(-c2ccc(/C=N/n3cnnc3)o2)c(C)c([N+](=O)[O-])c1	-4	-4	-2	87*	-6	-3	5	-8	91*
O=[N+]([O-])c1ccccc1/C=N/n1c(C2CCCCC2)n[nH]c1=S	-4	9	-5	-2	-14	x	x	x	x
Cc1ccc(NC(=O)c2cc(-c3ccc(F)cc3)on2)cc1C	-3	3	-2	-2	-6	x	x	x	x
CCCc1cc(=O)oc2c(C)c(OCC(=O)NC3CCN(Cc4ccccc4)CC3)ccc12	-3	-3	-3	16*	0	-3	-6	-7	27*
Cc1c(C)c2ccc(OCC(=O)N3CCC[C@@H]3C(=O)O)c(C)c2oc1=O	-55	-42	-4	41*	-8	-3	64*	-11	48*
Cc1nc(-c2ccccn2)nc(N(C)c2ccccc2)c1Cl	-12	-1	-6	21*	-12	-5	-52	-6	34*
CN1CCN(C(=O)CCCN2C(=O)/C(=C/c3ccccc3)SC2=S)CC1	-8	0	2	16*	4	0	-3	-1	25*
CC1(C)CCCC2=C1CC1C(=O)N(O)C(=O)C1C2 (centres undefined)	4	2	1	2	13	x	x	x	x
C[C@H]1C2CC(OC(=O)Nc3ccc(F)cc3)C(C2)[C@H]2CCCCN21 (some centres undefined)	-2	3	x	x	x	x	x	x	x
CCOC(=O)[C@@]12CN(C(=O)OC(C)(C)C)CC=C1N(Cc1ccc(OC)cc1)C(=O)[C@H]2CC(=O)NCc1cccc(C(F)(F)F)c1	-6	-2	x	x	x	x	x	x	x
COC(=O)c1ccc(CN2C(=O)[C@]3(OCCC=C[C@H]3C)c3cc(OC)ccc32)cc1	2	1	x	x	x	x	x	x	x
SMILES	PLC-beta3 inh	PLC-gamma1 inh	IMP-1 inh-1	VIM-2 inh	PvdQ acylase	IMP-1 inh-2	VIM-2 FRET inh	TEM-1 inh	VIM-2 confirm 2
Cc1ccc(-c2n[nH]c(=S)n2C)cc1	-2	0	0	6	-8	x	x	x	x
O=C(O)Cn1cccc1C(=O)c1ccccc1	x	x	-3	33*	-9	-2	49*	-4	30*
CNC(=O)c1cc2c(=O)n3cccc(C)c3nc2n(C(C)C)c1=N	i	i	1	12*	-33	-3	-92	-6	26*
COc1ccc(-c2cc(-c3nnc(SCC(=O)Nc4ccc(OCc5ccccc5)cc4)n3N)[nH]n2)cc1	2	0	x	x	x	x	x	x	x
C=CCOC(=O)N[C@H](c1ccc2ccccc2c1)[C@H](C)/C=C/CC(=O)OC	-5	-1	x	x	x	x	x	x	x
CCCCN(CC)CCCNC(=O)c1cc2c(=O)n(CC)c3ccccc3c2s1	-87	-70	-2	12*	2	-2	-1	-6	22*
O=C(c1cccc(Cl)c1)N1CCN(c2ccnc3cc(Cl)ccc23)CC1	-5	-5	x	x	x	x	x	x	x
N#Cc1c2c(c(NCCCN3CCOCC3)n3c1nc1ccccc13)CCC2	-309	-275	-1	14*	2	-2	-6	-9	38*
C=CCn1c2ccccc2c2nnc(SCCN3CCCCC3)nc21	-11	-6	-2	19*	-11	-4	4	-8	22*
Cc1cccc(Nc2nc(N)c([N+](=O)[O-])c(NCc3ccccc3)n2)c1	-3	3	-1	0	-11	x	x	x	x
C=C(C)CNC(=S)N/N=C(\C)c1ccc(-n2ccnc2)cc1	-16	0	-5	79*	-14	-3	-8	-9	88*
